Laboratory results: ChEMBL document CHEMBL1132545, “Synthesis and structure-activity relationships of new 1, 3-disubstituted cyclohexanes as structurally rigid leukotriene B(4) receptor antagonists” (J Med Chem, 1999)
Blank lines part the entries; values can stand above or below the compound they belong to.

Legend:
Leukotriene B4 receptor = Leukotriene B4 receptor (Homo sapiens, UniProt Q9NPC1+Q15722); test: Inhibition of binding of [3H]LTB4 (1 nM) to intact human polymorphonuclear leukocytes (PMNs)
How it was run: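 Intact donor PMNs (10^6 cells) in Ca2+/Mg2+-free HBSS with 5 mM HEPES, incubated 20 min at 4 °C with 1 nM [3H]LTB4 (7.4 TBq/mmol), with or without competitors at various concentrations. Bound label measured by filtration. […] Screening at 10 μM.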

[1] = (§1) Inhibition of LTB4 induced chemotaxis of isolated human PMNs; assay type: functional
How it was run: (§2)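 Human PMNs from healthy donors' heparinized blood, isolated by dextran sedimentation, Ficoll and hypotonic lysis. Cells labeled with 51Cr (1 μCi/10^6 cells, 1 h, 37 °C), resuspended at 10^7 cells/mL in Hank's buffer with 1% BSA. LTB4 plus competitors in lower Boyden–Keller chamber, two 3 μm cellulose nitrate filters, 150 min at 37 °C, 5% CO2. Lower-filter radioactivity counted, expressed as percent of control. pKB from n experiments.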

Homo sapiens = species: Homo sapiens; test: as §1; assay type: functional; how it was run: as §2

SMILES: CN(C)C(=O)C[C@]1(O)CCC[C@H](/C=C/C(F)CCCCc2ccccc2)C1 (stereo in doubt; 16 a)
IC50 (Leukotriene B4 receptor): 2 µM

SMILES: CN(C)OC(=O)/C=C1/CCC[C@@H](/C=C/C(O)CCCCc2ccccc2)C1 (some centres undefined)
IC50 (Leukotriene B4 receptor): 1 µM

SMILES: O=C([O-])C[C@@H]1CCC[C@H](CCC(O)CCCCc2ccccc2)C1.[Na+] (some centres undefined)
IC50 (Leukotriene B4 receptor): 2.6 µM

SMILES: O=C([O-])/C=C1/CCC[C@H](/C=C/C(O)CCCCc2ccccc2)C1.[Na+] (stereo in doubt; form 2)
IC50 (Leukotriene B4 receptor): 0.5 µM

SMILES: CCCCCCCCC(O)/C=C/[C@H]1CCC[C@](O)(CC(=O)[O-])C1.[Na+] (stereo in doubt; 4c)
IC50 (Leukotriene B4 receptor): 4 µM

SMILES: CC(=O)OC(/C=C/[C@H]1CCC/C(=C/C(=O)N(C)C)C1)CCCCc1ccccc1 (some centres undefined)
IC50 (Leukotriene B4 receptor): > 10 µM

SMILES: CCCCCC(O)/C=C/[C@H]1CCC[C@](O)(CC(=O)[O-])C1.[Na+] (stereo in doubt; 2d)
IC50 (Leukotriene B4 receptor): 10 µM
pKB (Homo sapiens): 5.25

SMILES: CCCCCCCCC(O)/C=C/[C@H]1CCC[C@](O)(CC(=O)[O-])C1.[Na+] (stereo in doubt; 4d)
IC50 (Leukotriene B4 receptor): 2.5 µM

SMILES: CN(C)C(=O)C[C@]1(O)CCC[C@H](/C=C/C(C)(O)CCCCc2ccccc2)C1 (stereo in doubt; 15b)
IC50 (Leukotriene B4 receptor): 7 µM

SMILES: CN(C)C(=O)C[C@]1(O)CCC[C@H](/C=C/[C@H](O)CCCCc2ccccc2)C1
IC50 (Leukotriene B4 receptor): > 10 µM

SMILES: CCCCCC(O)/C=C/[C@H]1CCC[C@@](O)(CC(=O)[O-])C1.[Na+] (stereo in doubt; 2b)
IC50 (Leukotriene B4 receptor): 8 µM
pKB [1]: 5.1

SMILES: O=C([O-])/C=C1/CCC[C@H](/C=C/C(O)CCCCc2ccccc2)C1.[Na+] (stereo in doubt; form 1)
IC50 (Leukotriene B4 receptor): > 10 µM

SMILES: CN(C)C(=O)C[C@]1(O)CCC[C@H](/C=C/[C@@H](O)CCCCc2ccccc2)C1
IC50 (Leukotriene B4 receptor): 0.04 µM
pKB [1]: 7.5

SMILES: O=C([O-])/C=C1/CCC[C@H](/C=C/C(O)CCCCc2ccccc2)C1.[Na+] (stereo in doubt; 10a)
IC50 (Leukotriene B4 receptor): > 10 µM

SMILES: CCCCCCCCC(O)/C=C/[C@H]1CCC[C@@](O)(CC(=O)[O-])C1.[Na+] (stereo in doubt; 4a)
IC50 (Leukotriene B4 receptor): > 10 µM

SMILES: CCCCCCCCC(O)/C=C/[C@H]1CCC[C@@](O)(CC(=O)[O-])C1.[Na+] (stereo in doubt; 4b)
IC50 (Leukotriene B4 receptor): 0.9 µM
pKB (Homo sapiens): 6.42

SMILES: CN(C)C(=O)C[C@]1(O)CCC[C@H](/C=C/C(C)(O)CCCCc2ccccc2)C1 (stereo in doubt; form 2)
IC50 (Leukotriene B4 receptor): > 10 µM

SMILES: CCCCCC(O)/C=C/[C@H]1CCC[C@](O)(CC(=O)[O-])C1.[Na+] (stereo in doubt; 2c)
IC50 (Leukotriene B4 receptor): > 10 µM

SMILES: CN(C)C(=O)C[C@]1(O)CCC[C@H](/C=C/C(C)(O)CCCCc2ccccc2)C1 (stereo in doubt; form 1)
IC50 (Leukotriene B4 receptor): 4.5 µM

SMILES: CN(C)OC(=O)/C=C1/CCC[C@H](/C=C/C(O)CCCCc2ccccc2)C1 (some centres undefined)
IC50 (Leukotriene B4 receptor): 7 µM

SMILES: CCCCCC(O)/C=C/[C@H]1CCC[C@@](O)(CC(=O)[O-])C1.[Na+] (stereo in doubt; 2a)
IC50 (Leukotriene B4 receptor): > 10 µM

SMILES: O=C([O-])/C=C1\CCC[C@H](/C=C\C(O)CCCCc2ccccc2)C1.[Na+] (some centres undefined)
IC50 (Leukotriene B4 receptor): 1.3 µM

More lines, main results first:

IC50 (Leukotriene B4 receptor): 0.08 µM
SMILES: CN(C)OC(=O)C[C@@]1(O)CCC[C@H](/C=C/C(O)CCCCc2ccccc2)C1 (some centres undefined)
pKB [1]: 6.91

IC50 (Leukotriene B4 receptor): > 10 µM
SMILES: CN(C)OC(=O)C[C@]1(O)CCC[C@H](/C=C/C(O)CCCCc2ccccc2)C1 (some centres undefined)

IC50 (Leukotriene B4 receptor): 1.5 µM
SMILES: O=C([O-])C[C@@]1(O)CCC[C@H](/C=C/C(O)CCCCc2ccccc2)C1.[Na+] (stereo in doubt; 3d)
pKB [1]: 6.31

IC50 (Leukotriene B4 receptor): 6.5 µM
SMILES: CN(C)C(=O)C[C@]1(O)CCC[C@H](/C=C/C(F)CCCCc2ccccc2)C1 (stereo in doubt; 16b)

IC50 (Leukotriene B4 receptor): > 10 µM
SMILES: O=C([O-])C[C@@]1(O)CCC[C@H](/C=C/C(O)CCCCc2ccccc2)C1.[Na+] (stereo in doubt; 3c)

IC50 (Leukotriene B4 receptor): > 10 µM
SMILES: O=C([O-])C[C@]1(O)CCC[C@H](/C=C/C(O)(CCCCc2ccccc2)CC(=O)O)C1.[Na+] (some centres undefined)

IC50 (Leukotriene B4 receptor): 0.8 µM
SMILES: O=C([O-])C[C@]1(O)CCC[C@H](/C=C/C(O)CCCCc2ccccc2)C1.[Na+] (stereo in doubt; 3b)
pKB [1]: 6.57

IC50 (Leukotriene B4 receptor): 5.3 µM
SMILES: O=C([O-])C[C@]1(O)CCC[C@H](CCC(O)CCCCc2ccccc2)C1.[Na+] (some centres undefined)

IC50 (Leukotriene B4 receptor): > 10 µM
SMILES: O=C([O-])C[C@]1(O)CCC[C@H](/C=C/C(=O)CCCCc2ccccc2)C1.[Na+]

IC50 (Leukotriene B4 receptor): > 10 µM
SMILES: O=C([O-])C[C@]1(O)CCC[C@H](/C=C/C(O)CCCCc2ccccc2)C1.[Na+] (stereo in doubt; 3a)
